# Measured values: paper PMC5269645 (Journal of the American Chemical Society, 2016)
# Where two headings read alike, the source gives them in different places.
# What was measured:
# BxGH99 [1] = target: T1, BxGH99 (Bacteroides xylanisolvens, UniProt D6D1V7); assay: 2D NMR; format: binding
# T1 sequence (D6D1V7 13-380): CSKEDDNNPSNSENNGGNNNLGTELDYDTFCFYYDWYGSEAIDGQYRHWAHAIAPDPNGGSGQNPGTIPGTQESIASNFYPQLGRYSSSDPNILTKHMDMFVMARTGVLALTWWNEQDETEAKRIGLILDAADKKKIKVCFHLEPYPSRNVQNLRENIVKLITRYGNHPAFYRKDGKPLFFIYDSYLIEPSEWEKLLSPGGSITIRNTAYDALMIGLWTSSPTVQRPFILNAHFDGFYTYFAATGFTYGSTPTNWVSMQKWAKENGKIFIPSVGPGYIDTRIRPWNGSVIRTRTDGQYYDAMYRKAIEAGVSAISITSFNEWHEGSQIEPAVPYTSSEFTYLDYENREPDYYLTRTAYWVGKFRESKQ
# In short: (§1)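 1H–15N SOFAST-HMQC spectra of 15N-labeled enzyme (average 58 μM) recorded for 1 h at 298 K in 50 mM potassium phosphate pH 7.0, 50 mM KCl, 5% D2O. Active-site Arg Nε-Hε peak (R295, Bx numbering) served as reporter. Bound fraction from peak intensities at several protein/ligand ratios, fitted against free ligand for KD. Duplicate points; Monte Carlo error propagation (n = 10 000), standard deviation.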
# BtGH99 [2] = target: T2, BtGH99 (Bacteroides thetaiotaomicron, UniProt Q8A109); assay: 2D NMR; format: binding
# T2 sequence (Q8A109 18-382): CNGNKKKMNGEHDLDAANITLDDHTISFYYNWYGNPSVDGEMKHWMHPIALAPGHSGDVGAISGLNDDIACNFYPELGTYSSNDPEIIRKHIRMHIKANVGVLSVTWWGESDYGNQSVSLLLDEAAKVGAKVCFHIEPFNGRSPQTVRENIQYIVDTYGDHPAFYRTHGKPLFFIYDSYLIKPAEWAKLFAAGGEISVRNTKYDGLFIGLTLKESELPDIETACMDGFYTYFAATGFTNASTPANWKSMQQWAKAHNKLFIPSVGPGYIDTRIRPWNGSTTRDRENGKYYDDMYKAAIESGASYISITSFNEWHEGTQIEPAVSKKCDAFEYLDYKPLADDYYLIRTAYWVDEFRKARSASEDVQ
# In short: as §1
# various glycosidases = conditions: cited from earlier work
# BtGH99 [3] = target: T2, BtGH99; conditions: read-out: KD values, BtGH99; ITC; cited from earlier work
# rat endomannosidase = conditions: read-out: IC50, rat endomannosidase; inhibition of cleavage of 14C-labeled GlcMan9GlcNAc; cited from earlier work
# BxGH99 [4] = conditions: read-out: KD values, BxGH99; ITC; cited from earlier work
compound,measurement,setting,value
"OC[C@H]1OCC[C@@H](O[C@H]2O[C@H](CO)[C@@H](O)[C@H](O)[C@@H]2O)[C@@H]1O [compound 5, α-D-Mannopyranosyl-(1→3)-1,2-dideoxy-D-mannopyranose]",Kd,BxGH99 [1],221 ± 11 µM
same,"affinity relative to ManGlucal, fold worse, BxGH99",BxGH99 [1]; ratio of KD values,8 fold
same,Kd,BtGH99 [2],53 ± 5 µM
OC[C@H]1CNC(O)[C@@H](O)[C@@H]1O (stereo partly drawn) [noeuromycin],times more tightly bound than isofagomine,various glycosidases,2–4000 times
"OC[C@H]1CNCC(O[C@H]2O[C@H](CO)[C@@H](O)[C@H](O)[C@H]2O)[C@@H]1O (stereo partly drawn) [compound 2, GlcIFG]",Kd,BtGH99 [3],0.63 µM
"OC[C@H]1O[C@H](O[C@@H]2C=CO[C@H](CO)[C@H]2O)[C@@H](O)[C@@H](O)[C@@H]1O [compound 7, α-D-Mannopyranosyl-(1→3)-1,5-anhydro-2-deoxy-D-arabino-hex-1-enitol]",Kd,BxGH99 [1],111 ± 11 µM
same,Kd,BtGH99 [2],15 ± 1.9 µM
"OC[C@H]1OCC[C@@H](O[C@H]2O[C@H](CO)[C@@H](O)[C@H](O)[C@H]2O)[C@@H]1O [compound 4, GlcddMan]",IC50,rat endomannosidase,3.8 µM
"OC[C@H]1NC[C@@H](O)[C@@H](O[C@H]2O[C@H](CO)[C@@H](O)[C@H](O)[C@H]2O)[C@@H]1O [compound 1, GlcDMJ]",IC50,rat endomannosidase,1.7 µM
same,Kd,BtGH99 [3],24 µM
"OC[C@H]1CNCC(O[C@H]2O[C@H](CO)[C@@H](O)[C@H](O)[C@@H]2O)[C@@H]1O (stereo partly drawn) [compound 3, ManIFG]",Kd,BxGH99 [4],0.27 µM
same,Kd,BtGH99 [3],0.14 µM
